Measured values taken from PMC8089085 (Drug Design, Development and Therapy, 2021).
Read-outs that look alike come from different tables or passages of the source.

Tests used:
[1] = type: in vivo, human
Method in brief: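 Randomized open-label three-way crossover in healthy subjects: six sequences, five per sequence, ≥7 days washout. SGLT2 inhibitor 25 mg, PPAR-γ agonist 0.5 mg or both given orally once daily for 5 days, fasting ≥8 h. EDTA plasma sampled predose and 0.33–24 h after fifth dose; UPLC-MS/MS, calibration 5.00–1000 ng/mL. Noncompartmental analysis; mixed-effect model giving geometric mean ratios with 90% CI.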

[2] = system: healthy subjects; assay: Tolerability assessment; type: in vivo, human; conditions: after multiple administrations in healthy subjects
Method in brief: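 Healthy subjects given at least one dose were followed from first administration to study end. Monitoring covered vital signs (systolic and diastolic pressure, pulse rate), physical examinations and adverse events. Events were elicited by nonleading open questioning and individual interviews, and each was judged for relation to the investigational drug.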

[3] = empagliflozin, with vs without lobeglitazone
[4] = lobeglitazone, with vs without empagliflozin

SMILES | 90% CI of AUCtau combination therapy-to-monotherapy ratio [1, 3] | 90% CI of Cmax,ss combination therapy-to-monotherapy ratio [1, 3] | other tolerability parameters (laboratory test results, vital signs, physical examination) [2] | 90% CI of AUCtau combination therapy-to-monotherapy ratio [1, 4] | 90% CI of Cmax,ss combination therapy-to-monotherapy ratio [1, 4]
OC[C@H]1O[C@@H](c2ccc(Cl)c(Cc3ccc(O[C@H]4CCOC4)cc3)c2)[C@H](O)[C@@H](O)[C@@H]1O [Empagliflozin] | 0.945–1.133 | 0.956–1.150 | no clinically significant findings |  | 
COc1ccc(Oc2cc(N(C)CCOc3ccc(CC4SC(=O)NC4=O)cc3)ncn2)cc1 (stereo not drawn) [Lobeglitazone] |  |  | no clinically significant findings | 0.851–1.018 | 0.869–0.995
